Hits are enriched below; roughly 1.5% of the tested compounds scored in any of these assays.
CXCR6 block: inhibitors of human CXCR6 receptor; AID 602244; hit rate 0.36% among 360,000; O00574; inhibition, % at 20 µM; CHO-K1 PathHunter CXCR6 beta-arrestin, luminescence; in the data active = inhibition above about 34%, passing the limit was not always enough;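 note: antagonist mode with CXCL16 agonist at 10 nM final; 0% = 10 nM CXCL16 with DMSO and 100% = unstimulated wells without agonist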
CCR6 antag: blocks CCL20-driven beta-arrestin recruitment at human CCR6 | hit rate 0.49% among 340,000 | inhibition, % at 20 µM | CHO-K1 CCR6 PathHunter beta-arrestin, luminescence, CCL20-stimulated;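 active = compounds whose inhibition of the agonist-driven luminescence signal at 20 µM reaches about 50%, limit read from the data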;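 note: cells stimulated with CCL20 at 14 nM final; plate controls were DMSO with CCL20 for no effect and DMSO without agonist for full effect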
APJ antag: antagonists of human APJ apelin receptor; P35414; CHO-K1 APJ beta-arrestin complementation, luminescence; inhibition, % at 20 µM; hit rate 0.32% among 330,000;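 active = inhibition above about 40% at 20 µM, limit read from the data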;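 note: cells challenged with 10 nM apelin-13 agonist together with compound; plate controls were apelin-13 plus DMSO wells for no effect and DMSO wells lacking apelin-13 for full effect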
APJ ag: activates the human apelin receptor APJ; hit rate 0.11% among 330,000; activation, % at 20 µM; P35414; CHO-K1 APJ PathHunter beta-arrestin, luminescence; 0% DMSO wells, 100% apelin;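 active = activation more than six SD over the plate average, tested at 20 µM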;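 note: 0% = DMSO alone and 100% = apelin-13 at 10 nM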
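Assay system – PathHunter CHO-K1 APJ (AGTRL-1) beta-arrestin reporter cells · Compound – one dose, 20 µM compound, 1% DMSO · Timing – compound 90 min 25 °C, reagent 1 h · Measured by – luminescence from split beta-galactosidase complementation, Galacton Star/Emerald II substrate · Measure – beta-arrestin recruitment to APJ as agonist activity, luminescent signal · Benchmarks – DMSO vs Apelin-13 10 nM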
EBI2 block: antagonists of human EBI2 receptor; P32249; EBI2 beta-arrestin recruitment, luminescence, 7a,25-OHC stimulated; inhibition, % at 5 µM; hit rate 0.81% among 360,000; in the data active = inhibition above about 38%;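 note: enzyme fragment complementation signal reports receptor beta-arrestin coupling in cells; 0% = agonist plus DMSO wells and 100% = wells without agonist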
Target sequence (P32249 whole entry, looked up, the tested form may be a part): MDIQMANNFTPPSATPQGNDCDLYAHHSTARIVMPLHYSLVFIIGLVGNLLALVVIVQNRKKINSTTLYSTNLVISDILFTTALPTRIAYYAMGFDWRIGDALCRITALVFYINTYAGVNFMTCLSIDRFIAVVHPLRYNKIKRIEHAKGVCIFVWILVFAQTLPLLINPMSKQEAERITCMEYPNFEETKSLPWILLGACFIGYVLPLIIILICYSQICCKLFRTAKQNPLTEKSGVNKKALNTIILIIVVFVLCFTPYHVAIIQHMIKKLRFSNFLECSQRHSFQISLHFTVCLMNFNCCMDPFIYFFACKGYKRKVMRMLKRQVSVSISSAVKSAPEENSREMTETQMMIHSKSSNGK
EBI2 conf: EBI2 (human) antagonism, single concentration confirmation. inhibition, % at 5 µM. hit rate 29% among 2,400. EBI2 beta-arrestin luminescence, 7a,25-OHC antagonism. shares compounds with EBI2 block;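 active = inhibition of at least 50%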
EBI2 agonist: activates EBI2, counter-screen for EBI2 antagonists; shares compounds with EBI2 block; EBI2-expressing cells, agonist mode, luminescence, 60 min; 0% vehicle, 100% 7α,25-dihydroxycholesterol control; activation, % at 5 µM; 2,400 tested, under 10 active;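 active = activation of at least 50%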
bGal counter: beta-galactosidase inhibition counter-screen | shares compounds with EBI2 block | purified beta-galactosidase, luminescent Galacton Star, 15 min | inhibition, % at 5 µM | hit rate 1% among 2,400 | AID 652176;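 active = replicate-average signal at least 3 plate SD below neutral wells, shown as high inhibition, flagging enzyme-inhibiting false positives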;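 note: 0% = DMSO wells with enzyme and 100% = wells lacking enzyme; higher means stronger loss of beta-gal luminescence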
* hit, by the source's call.

Screening CCCCCCCCN1C(=O)[C@H](CC(=O)NCCC(C)C)C[C@@]2(C(=O)OC)CCCCC=C12 returned CXCR6 block 18 and EBI2 block 11.
`CS(=O)(=O)N(CC(=O)N1CCCC1)c1cc(C(F)(F)F)ccc1Cl` gave CXCR6 block -2, CCR6 antag 4, APJ antag 27, APJ ag -2 and EBI2 block 2.
For COc1ccc(OCC(O)CNc2ccc(Br)cc2)cc1 (stereo not drawn) the results were CXCR6 block -1, CCR6 antag -3, APJ antag 0, APJ ag 0, EBI2 block 76*, EBI2 conf 52*, EBI2 agonist 0 and bGal counter -9.
For CC(C(=O)NCCc1ccc(Cl)cc1)n1c(=O)c2cccn2c2cccnc21 (stereo not drawn) the results were CXCR6 block 5, CCR6 antag -4, APJ antag 4, APJ ag 13 and EBI2 block 10.
For O=C(Nc1ccccc1)N1CCC(c2nc(-c3ccc(S(=O)(=O)N4CCOCC4)cc3)no2)CC1 the results were CXCR6 block -1, CCR6 antag 0, APJ antag 16, APJ ag -4, EBI2 block 45*, EBI2 conf 27, EBI2 agonist 0 and bGal counter 11.
`CCOC(=O)N1CCN(C(=O)COc2cc(C)c(Cl)c(C)c2)CC1` gave CXCR6 block 0, CCR6 antag 9, APJ antag 8, APJ ag -4, EBI2 block 83*, EBI2 conf 63*, EBI2 agonist 1 and bGal counter -2.
`COc1ccc(-c2nc(N)ncc2-c2ccccc2)c(O)c1` gave CXCR6 block 2, CCR6 antag 2, APJ antag -13, APJ ag -2, EBI2 block 61*, EBI2 conf 6, EBI2 agonist -1 and bGal counter -9.
`Cc1ccc(C)c(N2CCN(C(=O)c3ccc4nsnc4c3)CC2)c1` gave CXCR6 block 7, CCR6 antag 11, APJ antag -8, APJ ag -4, EBI2 block 47*, EBI2 conf 13, EBI2 agonist 0 and bGal counter -4.
CCOC(=O)N1CCN(C(=O)COc2ccc3ccccc3c2Br)CC1 was read as CXCR6 block -10, CCR6 antag -1, APJ antag 1, APJ ag 10, EBI2 block 52*, EBI2 conf 24, EBI2 agonist -1 and bGal counter -7.
Screening Cc1ccc(S(=O)(=O)c2c(N)n(/N=C/c3ccco3)c3nc4ccccc4nc23)cc1 returned CXCR6 block -7, CCR6 antag 19, APJ antag 3, APJ ag 4, EBI2 block 41*, EBI2 conf 55*, EBI2 agonist 2 and bGal counter 2.
For CCCCc1ccc(NC(=O)CSc2nc(=O)n(CCN(CC)CC)c3c2CCCC3)cc1 the results were CXCR6 block 8, CCR6 antag 13, APJ antag 27, APJ ag 1, EBI2 block 51*, EBI2 conf 20, EBI2 agonist 1 and bGal counter 3.
O=P(NC1CCCCC1)(c1ccccc1)c1ccccc1 was read as CXCR6 block -1, CCR6 antag 6 and EBI2 block 1.
For CCC(CC)C(=O)N(C)c1c(C)nc2c(OCc3ccccc3C)cccn12 the results were CXCR6 block 1 and EBI2 block -1.
COc1ccccc1N1CCN(C(=O)c2cc(C)on2)CC1 was read as CXCR6 block -3, CCR6 antag -9, APJ antag -7, APJ ag -2 and EBI2 block -17.
For O=C(c1ccc(F)cc1)C1CCN(C(=S)NCC2CCCO2)CC1 (stereo not drawn) the results were CXCR6 block -7, CCR6 antag 0, APJ antag -2, APJ ag -3, EBI2 block 51*, EBI2 conf 16, EBI2 agonist -1 and bGal counter -9.
Screening COc1cccc(NC(=O)C2(C)CCN2C(=O)CCc2ccc(Cl)cc2Cl)c1 (stereo not drawn) returned CXCR6 block 3 and EBI2 block 7.
`COC(=O)/C=C1\C(=O)N(c2nc3ccccc3s2)C(=S)N1c1ccc(F)cc1` gave CXCR6 block 4, CCR6 antag -6, APJ antag -8, APJ ag 1, EBI2 block 89*, EBI2 conf 90*, EBI2 agonist 1 and bGal counter 1.
For COc1cc(-c2nc(-c3ccccc3)c(-c3cccs3)[nH]2)cc(OC)c1OC the results were CXCR6 block 18, CCR6 antag 7, APJ antag 2, APJ ag -3, EBI2 block 45*, EBI2 conf 16, EBI2 agonist 2 and bGal counter 4.
CCOc1cccc2sc(N3CCN(C(=O)c4ccc5ncsc5c4)CC3)nc12 was read as CXCR6 block -10, CCR6 antag 4, APJ antag -7, APJ ag 0, EBI2 block 45*, EBI2 conf 30, EBI2 agonist 2 and bGal counter -1.
Screening CC(C)(C)NC(=O)C(c1ccc(O)cc1)N(C(=O)CCC(=O)Nc1nccs1)c1ccc(F)cc1 (stereo not drawn) returned CXCR6 block 5, CCR6 antag 10, APJ antag -12, APJ ag -2 and EBI2 block -6.
COc1ccc(Nc2ccc(OC)cc2)cc1 was read as CXCR6 block 9, CCR6 antag -22, APJ antag -18, APJ ag 1 and EBI2 block 10.
Screening Cc1ccc2nc(-c3ccncc3)cc(C(=O)Nc3ccc(F)cc3C)c2c1 returned CXCR6 block -1, CCR6 antag -7, APJ antag 10, APJ ag 1, EBI2 block 51*, EBI2 conf 64*, EBI2 agonist 1 and bGal counter 8.
Cc1ccc(/C=C/C(=O)NN2CCN(C)CC2)cc1 was read as CXCR6 block -2, CCR6 antag 2, APJ antag 8, APJ ag -1, EBI2 block 64*, EBI2 conf 39, EBI2 agonist -1 and bGal counter -7.
`Cc1cccc(N(C(=O)c2snc(C(N)=O)c2N)C(C(=O)NC2CCCC2)c2ccncc2)c1` (stereo not drawn) gave CXCR6 block 6, CCR6 antag 8, APJ antag 22, APJ ag 0 and EBI2 block 2.
For CNC[C@@H]1OCc2ccccc2-c2c(n(C)c3ccccc23)C(=O)N([C@H](C)CO)C[C@@H]1C the results were CXCR6 block -6 and EBI2 block 0.

Screening results as filed in PubChem BioAssay.
